Laboratory results published in ChEMBL document CHEMBL4014311, “Discovery of a Hepatitis C Virus NS5B Replicase Palm Site Allosteric Inhibitor (BMS-929075) Advanced to Phase 1 Clinical Studies” (J Med Chem, 2017).
Activity calls are given as the source filed them. The calls are words filed in the database; no cut-off is given here.

Legend:
[1] = Inhibition of HCV genotype 1b NS5B replicase C316N mutant infected in human HuH7 cells assessed as reduction of viral replication after 3 days by luciferase reporter assay; type: cell-based, Hepatitis C virus subtype 1b; conditions: Hepatitis C virus, Huh-7, 72 h
Hepatitis C virus [2] = experiment: Antiviral activity against HCV genotype 1b infected in human HuH7 cells after 3 days by luciferase reporter assay; type: functional, cell-based, Hepacivirus hominis; conditions: Hepatitis C virus, genotype 1b, Huh-7, 72 h; read-out: EC50
[3] = Membrane permeability at pH 7.4 by PAMPA; type: physicochemical; conditions: read-out: permeability
[4] = Drug uptake in Sprague-Dawley rat liver at 6 mg/kg, po via gavage after 6 hrs by LC-MS/MS analysis; type: ADME, organism-based; conditions: read-out: Drug uptake
Summary of the method: (§1)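 Fasted rats were dosed orally in 90:10 PEG-400/ethanol; 6 h livers came from satellite animals. In the screening variant, n = 2 and plasma was taken to 6 h with livers at the terminal point. Livers were rinsed, blotted, weighed and homogenized in 2 volumes of 80% acetonitrile in HBSS per gram, then centrifuged. Supernatant and plasma were analysed by LC/MS/MS.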

[5] = Half life in dog liver microsomes; type: ADME, Canis lupus familiaris, microsome
[6] = Half life in monkey liver microsomes; type: ADME, Macaca mulatta, microsome; conditions: rhesus monkey
[7] = biological target: T1, Voltage-gated inwardly rectifying potassium channel KCNH2 (Homo sapiens, UniProt Q12809); experiment: Inhibition of human ERG by thallium flux assay
Canis familiaris = experiment: Toxicity in dog up to 100 mg/kg, po administered as single dose measured up to 2 weeks; type: organism-based, Canis lupus familiaris; conditions: in vivo, 336 h
[8] = Clearance in Sprague-Dawley rat at 2 mg/kg, iv by LC/MS/MS analysis; type: ADME, organism-based; conditions: in vivo
Summary of the method: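 A 10 min constant-rate jugular vein infusion was given in 90:10 PEG-400/ethanol (v/v), n = 3 rats. Plasma was sampled predose and at 10, 15, 30, 45, 60 min and 2, 4, 6, 8, 24 h, then assayed by LC/MS/MS. Clearance and apparent terminal t1/2 were estimated by noncompartmental analysis.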

[9] = Cmax in Sprague-Dawley rat at 6 mg/kg, po administered via gavage by LC/MS/MS analysis; type: ADME, organism-based; set-up: dose 6 mg/kg, route oral; conditions: in vivo
Summary of the method: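 Rats were fasted overnight with free access to water, then dosed by gastric gavage with an […] solution in 90:10 PEG-400/ethanol (v/v), n = 3 per group. EDTA plasma was sampled predose and at 15, 30, 45, 60 min and 2, 4, 6, 8, 24 h, then assayed by LC/MS/MS. Parameters come from noncompartmental analysis: Cmax observed directly, AUC by linear/log trapezoidal summation, F as dose-normalized PO/IV AUC ratio.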

[10] = Tmax in Sprague-Dawley rat at 6 mg/kg, po administered via gavage by LC/MS/MS analysis; type: ADME, organism-based; conditions: in vivo
Summary of the method: (§2)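 Rats fasted overnight, then dosed by gavage at 6 mg/kg in 90:10 PEG-400/ethanol (v/v). Plasma sampled serially from cannula into EDTA tubes predose and at 15, 30, 45, 60 min and 2, 4, 6, 8, 24 h; n = 3. Livers removed at 6 h (satellite animals) and 24 h, homogenized in 80% acetonitrile/HBSS, assayed by LC/MS/MS. Tmax taken directly from observed data.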

Hepatitis C virus [11] = experiment: Antiviral activity against HCV genotype 1b infected in human HuH7 cells at >= 10 times antiviral EC50 after 3 days by luciferase reporter assay; type: functional, cell-based; conditions: Hepacivirus hominis
[12] = Drug uptake in Sprague-Dawley rat liver at 6 mg/kg, po administered via gavage after 24 hrs by LC/MS/MS analysis; type: ADME, organism-based; conditions: read-out: Drug uptake; summary of the method: as §1
[13] = Ratio of drug uptake in Sprague-Dawley rat liver to plasma at 6 mg/kg, po administered via gavage after 24 hrs by LC/MS/MS analysis; type: ADME, organism-based; summary of the method: as §2
Hepatitis C virus [14] = experiment: Antiviral activity against HCV genotype 2b infected in human HuH7 cells after 3 days by luciferase reporter assay; type: functional, cell-based, Hepacivirus hominis; conditions: Huh-7, 72 h
Hepatitis C virus [15] = experiment: Antiviral activity against HCV genotype 3a infected in human HuH7 cells after 3 days by luciferase reporter assay; type: functional, cell-based, Hepacivirus hominis; conditions: Huh-7, 72 h
Hepatitis C virus [16] = experiment: Antiviral activity against HCV genotype 4a infected in human HuH7 cells after 3 days by luciferase reporter assay; type: functional, cell-based, Hepacivirus hominis; conditions: Huh-7, 72 h
Hepatitis C virus [17] = experiment: Antiviral activity against HCV genotype 6a infected in human HuH7 cells after 3 days by luciferase reporter assay; type: functional, cell-based, Hepacivirus hominis; conditions: Huh-7, 72 h
Hepatitis C virus [18] = experiment: Ratio of EC50 for HCV genotype 1b infected in human HuH7 cells in presence of 40% human serum to EC50 for HCV genotype-1b infected in human HuH7 cells; type: functional, Hepacivirus hominis
[19] = Cytotoxicity against primary human hepatocytes; type: cell-based, Hepatocyte
Hepatitis C virus [20] = experiment: Antiviral activity against HCV genotype 1b infected in human HuH7 cells co-treated with daclatasvir/asunaprevir after 3 days by luciferase reporter assay; type: functional, cell-based; conditions: Hepacivirus hominis
[21] = Cytotoxicity against human HepG2 cells; type: cell-based
[22] = Protein binding in monkey serum; type: ADME, cell-free, Macaca mulatta; conditions: rhesus monkey, read-out: PB (converted)
[23] = Effective permeability across apical to basolateral side in human Caco2 cells; type: ADME, cell-based; conditions: Caco-2, read-out: Peff
[24] = Cmax in Sprague-Dawley rat at 6 mg/kg, po administered via gavage using docusate sodium/methocel/water formulation by LC/MS/MS analysis; type: ADME, organism-based; set-up: dose 6 mg/kg, route oral; conditions: in vivo
Summary of the method: (§3)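 Rats were fasted overnight and gavaged with a suspension of spray-dried dispersion (10% w/w drug loading in 0.02:0.5:99.48 docusate/methocel/water), n = 3 per group. Serial EDTA plasma was taken predose to 24 h and assayed by LC/MS/MS. Analysis was noncompartmental: Cmax observed, AUC by linear/log trapezoids, F from dose-normalized PO versus IV AUC.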

[25] = Tmax in Sprague-Dawley rat at 6 mg/kg, po administered via gavage using docusate sodium/methocel/water formulation by LC/MS/MS analysis; type: ADME, organism-based; conditions: in vivo
Summary of the method: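 Fasted rats gavaged at 6 mg/kg with a spray-dried dispersion suspension (10% w/w drug loading in 0.02:0.5:99.48 docusate/methocel/water). Serial plasma samples predose and at 15, 30, 45, 60 min and 2, 4, 6, 8, 24 h; n = 3. Plasma analyzed by LC/MS/MS. Tmax read directly from observed concentrations.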

[26] = biological target: T1, Voltage-gated inwardly rectifying potassium channel KCNH2; experiment: Inhibition of human ERG by patch clamp assay
[27] = biological target: Voltage-dependent L-type calcium channel subunit alpha-1C (Homo sapiens, UniProt Q13936); experiment: Inhibition of Cav1.2 (unknown origin)
[28] = Oral bioavailability in Sprague-Dawley rat at 6 mg/kg using docusate sodium/methocel/water formulation by LC/MS/MS analysis; type: ADME, organism-based; conditions: in vivo; summary of the method: as §3
Homo sapiens = experiment: Toxicity in human up to 400 mg, po administered as single dose; conditions: in vivo

T1 sequence (Q12809 whole entry): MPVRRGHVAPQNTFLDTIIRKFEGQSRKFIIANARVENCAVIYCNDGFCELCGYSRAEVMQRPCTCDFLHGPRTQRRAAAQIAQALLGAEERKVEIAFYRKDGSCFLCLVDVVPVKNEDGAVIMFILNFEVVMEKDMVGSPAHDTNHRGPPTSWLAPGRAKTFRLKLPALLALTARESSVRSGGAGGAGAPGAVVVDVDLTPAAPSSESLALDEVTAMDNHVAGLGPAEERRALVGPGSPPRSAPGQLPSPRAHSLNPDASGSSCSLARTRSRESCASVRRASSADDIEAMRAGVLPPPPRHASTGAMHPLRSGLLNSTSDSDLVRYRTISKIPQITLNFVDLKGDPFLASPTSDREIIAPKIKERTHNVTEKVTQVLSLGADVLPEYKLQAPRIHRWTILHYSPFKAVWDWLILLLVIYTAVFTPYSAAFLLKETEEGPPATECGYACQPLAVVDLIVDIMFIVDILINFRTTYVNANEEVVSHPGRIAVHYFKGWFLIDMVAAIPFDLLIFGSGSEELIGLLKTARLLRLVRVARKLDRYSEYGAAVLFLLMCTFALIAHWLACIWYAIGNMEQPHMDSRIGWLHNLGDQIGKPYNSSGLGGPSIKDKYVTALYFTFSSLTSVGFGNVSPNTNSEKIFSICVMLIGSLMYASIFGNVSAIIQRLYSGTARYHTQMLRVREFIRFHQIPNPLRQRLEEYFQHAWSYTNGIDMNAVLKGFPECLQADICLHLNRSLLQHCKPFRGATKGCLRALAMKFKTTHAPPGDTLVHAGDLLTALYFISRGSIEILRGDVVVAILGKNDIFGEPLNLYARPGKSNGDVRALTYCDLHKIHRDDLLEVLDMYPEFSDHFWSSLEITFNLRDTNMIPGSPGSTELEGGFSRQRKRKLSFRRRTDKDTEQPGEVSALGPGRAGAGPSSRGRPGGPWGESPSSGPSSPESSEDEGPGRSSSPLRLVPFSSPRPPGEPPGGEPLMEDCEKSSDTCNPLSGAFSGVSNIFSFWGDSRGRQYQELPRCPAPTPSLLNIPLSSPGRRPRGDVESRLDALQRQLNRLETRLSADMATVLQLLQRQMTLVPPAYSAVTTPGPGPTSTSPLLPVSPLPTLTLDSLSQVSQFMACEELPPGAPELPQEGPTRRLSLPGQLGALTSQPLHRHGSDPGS
Sequence of Voltage-dependent L-type calcium channel subunit alpha-1C (Q13936 whole entry): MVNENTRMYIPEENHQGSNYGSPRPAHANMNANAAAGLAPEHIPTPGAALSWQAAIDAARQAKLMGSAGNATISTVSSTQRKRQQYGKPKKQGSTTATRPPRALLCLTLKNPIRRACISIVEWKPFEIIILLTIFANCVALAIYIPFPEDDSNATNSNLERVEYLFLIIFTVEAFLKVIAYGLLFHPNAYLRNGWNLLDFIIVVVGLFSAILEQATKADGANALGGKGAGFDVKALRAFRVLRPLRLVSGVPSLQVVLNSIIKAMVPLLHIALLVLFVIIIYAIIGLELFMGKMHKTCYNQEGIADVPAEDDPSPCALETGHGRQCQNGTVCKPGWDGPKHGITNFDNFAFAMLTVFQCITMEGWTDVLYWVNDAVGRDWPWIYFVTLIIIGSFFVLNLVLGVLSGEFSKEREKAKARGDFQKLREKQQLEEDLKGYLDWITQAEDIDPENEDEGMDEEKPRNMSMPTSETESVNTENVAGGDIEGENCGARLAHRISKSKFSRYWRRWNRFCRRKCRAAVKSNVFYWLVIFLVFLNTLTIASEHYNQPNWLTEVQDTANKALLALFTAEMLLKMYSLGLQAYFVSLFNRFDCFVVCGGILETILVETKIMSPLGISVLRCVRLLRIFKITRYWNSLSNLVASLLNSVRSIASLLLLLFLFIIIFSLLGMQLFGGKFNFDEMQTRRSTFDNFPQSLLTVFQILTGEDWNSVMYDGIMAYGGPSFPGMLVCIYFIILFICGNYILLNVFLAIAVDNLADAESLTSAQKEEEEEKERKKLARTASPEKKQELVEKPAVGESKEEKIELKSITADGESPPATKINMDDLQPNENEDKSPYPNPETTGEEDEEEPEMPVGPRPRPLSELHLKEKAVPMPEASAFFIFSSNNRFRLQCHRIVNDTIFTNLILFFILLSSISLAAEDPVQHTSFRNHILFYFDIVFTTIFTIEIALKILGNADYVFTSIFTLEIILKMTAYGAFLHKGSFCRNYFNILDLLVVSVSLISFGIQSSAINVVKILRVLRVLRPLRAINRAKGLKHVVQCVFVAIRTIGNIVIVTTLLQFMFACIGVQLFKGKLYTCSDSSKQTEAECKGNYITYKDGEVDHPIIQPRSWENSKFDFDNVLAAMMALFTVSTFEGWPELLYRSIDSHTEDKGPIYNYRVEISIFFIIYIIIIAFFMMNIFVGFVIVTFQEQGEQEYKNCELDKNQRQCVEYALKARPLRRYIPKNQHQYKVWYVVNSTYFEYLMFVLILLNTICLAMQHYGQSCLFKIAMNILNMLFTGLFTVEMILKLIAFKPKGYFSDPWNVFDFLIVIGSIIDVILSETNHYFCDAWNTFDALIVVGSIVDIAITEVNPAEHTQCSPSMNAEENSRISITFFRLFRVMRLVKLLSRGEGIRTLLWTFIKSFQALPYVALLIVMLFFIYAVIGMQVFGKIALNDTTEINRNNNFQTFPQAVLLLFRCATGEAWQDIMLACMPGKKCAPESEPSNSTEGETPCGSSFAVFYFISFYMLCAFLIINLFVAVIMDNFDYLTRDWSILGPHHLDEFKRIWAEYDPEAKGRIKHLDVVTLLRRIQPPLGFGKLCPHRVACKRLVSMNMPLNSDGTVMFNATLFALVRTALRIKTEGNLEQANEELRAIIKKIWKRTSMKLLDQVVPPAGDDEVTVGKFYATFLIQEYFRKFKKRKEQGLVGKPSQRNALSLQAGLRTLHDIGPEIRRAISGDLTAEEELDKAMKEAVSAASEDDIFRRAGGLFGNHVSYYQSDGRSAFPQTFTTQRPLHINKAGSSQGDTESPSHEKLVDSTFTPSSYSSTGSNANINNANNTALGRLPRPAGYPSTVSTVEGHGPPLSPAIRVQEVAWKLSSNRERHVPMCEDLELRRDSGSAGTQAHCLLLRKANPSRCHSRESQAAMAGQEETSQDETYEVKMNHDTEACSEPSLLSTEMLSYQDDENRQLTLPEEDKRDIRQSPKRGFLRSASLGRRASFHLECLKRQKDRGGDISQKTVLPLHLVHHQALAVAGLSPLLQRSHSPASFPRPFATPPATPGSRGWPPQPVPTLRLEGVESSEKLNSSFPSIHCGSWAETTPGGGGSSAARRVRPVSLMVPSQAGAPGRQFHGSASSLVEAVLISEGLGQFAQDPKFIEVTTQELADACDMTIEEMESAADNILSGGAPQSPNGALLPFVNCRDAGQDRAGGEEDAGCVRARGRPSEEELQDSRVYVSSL

What does the source list for `CNC(=O)c1c(-c2ccc(F)cc2)oc2ccc(-c3cc(C(=O)NC4(c5ncccn5)CC4)ccc3C)c(F)c12` [BMS-929075]?
EC50 [1]: 0.018 µM; EC50 (Hepatitis C virus [2]): 0.004 µM; Papp [3]: 97.2 ×10⁻⁶ cm/s; concentration at 6 h [4]: 15.1 µM; half-life [5]: > 2 h; half-life [6]: > 2 h; IC50 [7]: 24 µM; Activity (Canis familiaris): Non-Toxic; clearance [8]: 1.7 mL/min/kg; Cmax [9]: 7.5 µM; Tmax [10]: 4 h; Activity (Hepatitis C virus [11]): Active; concentration at 24 h [12]: 1.12 µM; Kp at 24 h [13]: 1.6; EC50 (Hepatitis C virus [14]): 0.115 µM; EC50 (Hepatitis C virus [15]): 0.022 µM; EC50 (Hepatitis C virus [16]): 0.003 µM; EC50 (Hepatitis C virus [17]): 0.005 µM; Ratio EC50 (Hepatitis C virus [18]): 5.5; CC50 [19]: > 50 µM; Activity (Hepatitis C virus [20]): Active; CC50 [21]: > 12.5 µM; fraction unbound [22]: 0.028; Papp A→B [23]: > 10 ×10⁻⁶ cm/s; Cmax [24]: 14.7 µM; Tmax [25]: 4 h; IC50 [26]: 18 µM; inhibition (INH) [27]: Not Active; bioavailability [28]: > 100%; Activity (Homo sapiens): Non-Toxic
